Test results: ChEMBL document CHEMBL1914427, “Design, synthesis and biological evaluation of benzo[1.3.2]dithiazolium ylide 1,1-dioxide derivatives as potential dual cyclooxygenase-2/5-lipoxygenase inhibitors” (Bioorg Med Chem, 2011)
The source made the active and inactive calls. The calls are words filed in the database; no cut-off is given here.

Assays:
[1] = target: T1, Prostaglandin G/H synthase 2 (Homo sapiens) (UniProt P35354); assay: Inhibition of human recombinant COX2 expressed in Sf21 cells assessed as conversion of arachidonic acid to PGE2 at 10 uM preincubated for 15 mins measured after 5 mins by enzyme immunoassay
T1 sequence (whole entry): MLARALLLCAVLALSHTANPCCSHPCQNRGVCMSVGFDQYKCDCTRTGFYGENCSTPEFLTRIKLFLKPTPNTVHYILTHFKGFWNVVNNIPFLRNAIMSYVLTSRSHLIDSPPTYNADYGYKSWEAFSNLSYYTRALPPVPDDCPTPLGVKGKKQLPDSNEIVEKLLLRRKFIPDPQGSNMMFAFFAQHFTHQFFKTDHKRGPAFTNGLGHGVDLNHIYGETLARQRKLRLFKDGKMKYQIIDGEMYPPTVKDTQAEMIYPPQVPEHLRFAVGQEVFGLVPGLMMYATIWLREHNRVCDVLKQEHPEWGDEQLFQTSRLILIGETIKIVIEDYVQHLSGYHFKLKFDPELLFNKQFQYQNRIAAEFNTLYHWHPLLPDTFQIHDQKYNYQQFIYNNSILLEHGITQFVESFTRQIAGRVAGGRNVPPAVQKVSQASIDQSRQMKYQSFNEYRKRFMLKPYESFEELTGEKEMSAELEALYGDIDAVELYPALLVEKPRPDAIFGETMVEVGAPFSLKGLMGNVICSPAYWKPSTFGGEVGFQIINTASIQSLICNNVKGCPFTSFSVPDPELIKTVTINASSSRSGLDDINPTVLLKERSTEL
How it was run: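 Human recombinant COX-2 (Sf21-expressed, 0.11 U) preincubated with compound 15 min at 37 °C in Tris–HCl pH 7.7 containing 1 mM glutathione, phenol and hematin. Reaction started with 0.3 arachidonic acid. Run by a contract lab.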

[2] = target: T2, Polyunsaturated fatty acid 5-lipoxygenase (Homo sapiens) (UniProt P09917); assay: Inhibition of […] human 5-LOX in human PBML assessed as inhibition of A23187-induced LTB4 production at 10 uM preincubated for 15 mins measured after 15 mins by enzyme immunoassay
T2 sequence (whole entry): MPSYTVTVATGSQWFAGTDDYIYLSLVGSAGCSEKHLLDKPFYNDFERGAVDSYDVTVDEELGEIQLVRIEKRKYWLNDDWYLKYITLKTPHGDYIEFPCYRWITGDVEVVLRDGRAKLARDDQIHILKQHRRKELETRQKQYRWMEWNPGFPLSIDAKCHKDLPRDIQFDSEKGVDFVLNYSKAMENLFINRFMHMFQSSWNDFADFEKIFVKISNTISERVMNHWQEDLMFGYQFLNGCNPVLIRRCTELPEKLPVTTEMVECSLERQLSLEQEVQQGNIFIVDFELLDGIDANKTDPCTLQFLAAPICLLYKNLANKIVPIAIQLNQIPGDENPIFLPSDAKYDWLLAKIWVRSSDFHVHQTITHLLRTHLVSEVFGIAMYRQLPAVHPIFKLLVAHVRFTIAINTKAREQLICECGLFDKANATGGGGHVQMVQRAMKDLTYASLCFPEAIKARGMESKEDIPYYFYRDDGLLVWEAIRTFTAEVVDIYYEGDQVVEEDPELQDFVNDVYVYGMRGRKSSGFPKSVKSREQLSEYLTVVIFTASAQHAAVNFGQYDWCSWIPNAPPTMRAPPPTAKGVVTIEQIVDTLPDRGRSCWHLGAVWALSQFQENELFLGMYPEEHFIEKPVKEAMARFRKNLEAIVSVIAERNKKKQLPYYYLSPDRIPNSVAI
How it was run: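 Human PBML (5 × 10⁶ cells/mL) in HBSS pH 7.4 preincubated with compound 15 min at 37 °C. Calcium ionophore A23187 (30) then added, 15 min at 37 °C, and reaction stopped with 1 N HCl.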

[3] = target: T3, Prostaglandin G/H synthase 2 (Homo sapiens, UniProt P35354); assay: Inhibition of human recombinant COX2 expressed in Sf21 cells assessed as conversion of arachidonic acid to PGE2 preincubated for 15 mins measured after 5 mins by enzyme immunoassay
T3 sequence (P35354 whole entry): T1 sequence (whole entry)

[4] = target: T4, Polyunsaturated fatty acid 5-lipoxygenase (Homo sapiens, UniProt P09917); assay: Inhibition of […] human PBML assessed as inhibition of A23187-induced LTB4 production preincubated for 15 mins measured after 15 mins by enzyme immunoassay
T4 sequence (P09917 whole entry): T2 sequence (whole entry)

Rattus norvegicus [5] = assay: Antiinflammatory activity in Wistar rat assessed as inhibition of carrageenan-induced paw edema at 10 mg/kg, ip administered 30 mins before carrageenan challenge measured after 3 hrs relative to vehicle treated control; type: functional; conditions: route intraperitoneal
How it was run: (§1)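 Male Wistar rats, held at 20–24 °C and 50–80% humidity on 12 h light/dark for at least three days, with chow and water unless fasted. Test article given IP at 10, 30 or 100 mg/kg in 1% Tween 80/0.9% NaCl, dosing volume 5 mL/kg, 30 min before intraplantar carrageenan (0.1 mL of 1% suspension) into the right hind paw. Edema read by plethysmometer at 3 h; inhibition taken relative to vehicle group.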

Rattus norvegicus [6] = assay: Antiinflammatory activity in Wistar rat assessed as inhibition of carrageenan-induced paw edema at 30 mg/kg, ip administered 30 mins before carrageenan challenge measured after 3 hrs relative to vehicle treated control; type: functional; conditions: route intraperitoneal; how it was run: as §1
Rattus norvegicus [7] = assay: Antiinflammatory activity in Wistar rat assessed as inhibition of carrageenan-induced paw edema at 100 mg/kg, ip administered 30 mins before carrageenan challenge measured after 3 hrs relative to vehicle treated control; type: functional; conditions: route intraperitoneal; how it was run: as §1
Rattus norvegicus [8] = assay: Antiinflammatory activity in ip dosed Wistar rat assessed as inhibition of carrageenan-induced paw edema administered 30 mins before carrageenan challenge measured after 3 hrs; type: functional, organism-based; how it was run: as §1

| Compound | inhibition [1] | inhibition [2] | IC50 [4] [µM] | further results |
| --- | --- | --- | --- | --- |
| O=S1(=O)N=S(c2ccc(Br)cc2)c2ccccc21 (configuration not stated) | 2% | 33% |  |  |
| O=C(O)c1ccc2c(c1)S(=O)(=O)N=S2c1ccc(Br)cc1 (configuration not stated) | 7% | 2% |  |  |
| O=[N+]([O-])c1ccc2c(c1)S(=O)(=O)N=S2c1ccc(C(F)(F)F)cc1 (configuration not stated) |  |  | 3.09 | IC50 [3]: 2.99 µM |
| NC(=O)c1ccc2c(c1)S(=O)(=O)N=S2c1ccc(Br)cc1 (configuration not stated) | 0% | 15% |  |  |
| Cc1ccc(S2=NS(=O)(=O)c3ccc(S(N)(=O)=O)cc32)cc1C (configuration not stated) | 15% | inactive |  |  |
| Cc1ccc2c(c1)S(=O)(=O)N=S2c1ccc(Br)cc1 (configuration not stated) | 14% |  | 6.05 |  |
| NS(=O)(=O)c1ccc2c(c1)S(=O)(=O)N=S2c1ccc(-c2ccccc2)cc1 (configuration not stated) | 31% |  | 3.45 |  |
| COc1ccc(S2=NS(=O)(=O)c3ccc(S(N)(=O)=O)cc32)cc1 (configuration not stated) | inactive | 21% |  |  |
| O=[N+]([O-])c1ccc2c(c1)S(=O)(=O)N=S2c1ccncc1 (configuration not stated) | 15% | 17% |  |  |
| O=S1(=O)N=C(c2ccc(Br)cc2)c2ccccc21 | 0% | 11% |  |  |
| COc1ccc(S2=NS(=O)(=O)c3cc([N+](=O)[O-])ccc32)cc1OC (configuration not stated) | 15% |  | 0.68 |  |
| NS(=O)(=O)c1ccc2c(c1)S(c1ccc(F)cc1F)=NS2(=O)=O (configuration not stated) | inactive | inactive |  |  |
| Cc1ccc(S2=NS(=O)(=O)c3ccc(S(N)(=O)=O)cc32)cc1 (configuration not stated) | 2% | 9% |  |  |
| CC(C)(C)c1ccc(S2=NS(=O)(=O)c3cc(S(N)(=O)=O)ccc32)cc1 (configuration not stated) | 21% | 23% |  |  |
| O=[N+]([O-])c1ccc2c(c1)S(=O)(=O)N=S2c1ccc(-c2ccccc2)cc1 (configuration not stated) |  |  | 0.15 | IC50 [3]: 0.5 µM |
| CCc1ccc(S2=NS(=O)(=O)c3cc([N+](=O)[O-])ccc32)cc1 (configuration not stated) |  |  | 0.18 | IC50 [3]: 1.7 µM |
| Cc1ccc(S2=NS(=O)(=O)c3ccc(S(N)(=O)=O)cc32)c(C)c1 (configuration not stated) | inactive | inactive |  |  |
| NS(=O)(=O)c1ccc2c(c1)S(c1ccc(Cl)cc1Cl)=NS2(=O)=O (configuration not stated) | 9% | inactive |  |  |
| O=S1(=O)N=S(c2ccccc2)c2ccccc21 (configuration not stated) | 0% | 14% |  |  |
| NS(=O)(=O)c1ccc2c(c1)S(c1ccc(C(F)(F)F)cc1)=NS2(=O)=O (configuration not stated) | inactive | 37% |  |  |
| CC(C)c1ccc(S2=NS(=O)(=O)c3cc(S(N)(=O)=O)ccc32)cc1 (configuration not stated) | 44% | 42% |  |  |

| Compound | inhibition [1] | inhibition [2] | IC50 [4] [µM] | further results |
| --- | --- | --- | --- | --- |
| CC(C)(C)c1ccc(S2=NS(=O)(=O)c3ccc(S(N)(=O)=O)cc32)cc1 (configuration not stated) | inactive | 25% |  |  |
| COC1(c2cc(F)cc(OCCS3=NS(=O)(=O)c4cc([N+](=O)[O-])ccc43)c2)CCOCC1 (configuration not stated) | 25% | 25% |  |  |
| Cc1ccc(C2=NS(=O)(=O)c3ccccc32)cc1 | 16% | 9% |  |  |
| CS(=O)(=O)c1ccc2c(c1)S(=O)(=O)N=S2c1ccc(Br)cc1 (configuration not stated) |  |  | 13.5 | IC50 [3]: 1.8 µM |
| NS(=O)(=O)c1cc2c(cc1Cl)S(c1ccc(Br)cc1)=NS2(=O)=O (configuration not stated) |  |  | 25.8 | IC50 [3]: 2.3 µM |
| CCc1ccc(S2=NS(=O)(=O)c3ccc(S(N)(=O)=O)cc32)cc1 (configuration not stated) | inactive | 7% |  |  |
| NS(=O)(=O)c1ccc2c(c1)S(c1ccc(Cl)c(Cl)c1)=NS2(=O)=O (configuration not stated) | 14% | inactive |  |  |
| COc1ccc(S2=NS(=O)(=O)c3ccc(S(N)(=O)=O)cc32)cc1OC (configuration not stated) | 6% | inactive |  |  |
| NS(=O)(=O)c1ccc2c(c1)S(=O)(=O)N=S2c1ccc(Br)cc1 (configuration not stated) | 0% |  | 91.1 |  |
| CC(C)c1ccc(S2=NS(=O)(=O)c3cc([N+](=O)[O-])ccc32)cc1 (configuration not stated) |  |  | 0.36 | IC50 [3]: 0.73 µM |
| CCc1ccc(S2=NS(=O)(=O)c3cc(S(C)(=O)=O)ccc32)cc1 (configuration not stated) | 43% | 35% |  |  |
| COc1cc(OC)cc(OCCS2=NS(=O)(=O)c3cc([N+](=O)[O-])ccc32)c1 (configuration not stated) | 35% |  | 3.7 |  |
| CCc1ccc(C2=NS(=O)(=O)c3cc(S(N)(=O)=O)ccc32)cc1 | 0% | 8% |  |  |
| CC(C)c1ccc(S2=NS(=O)(=O)c3ccc(S(N)(=O)=O)cc32)cc1 (configuration not stated) | 10% | 19% |  |  |
| NS(=O)(=O)c1ccc2c(c1)S(c1cccc(Br)c1)=NS2(=O)=O (configuration not stated) | 7% | 28% |  |  |
| COc1ccc(S2=NS(=O)(=O)c3cc([N+](=O)[O-])ccc32)cc1 (configuration not stated) |  |  | 0.35 | IC50 [3]: 0.88 µM |
| COC(=O)c1ccc2c(c1)S(=O)(=O)N=S2c1ccc(Br)cc1 (configuration not stated) | 33% |  | 4.1 |  |
| NS(=O)(=O)c1ccc2c(c1)S(c1ccc(Br)cc1)=NS2(=O)=O (configuration not stated) |  | 14% |  |  |
| CC(C)(C)c1ccc(S2=NS(=O)(=O)c3cc([N+](=O)[O-])ccc32)cc1 (configuration not stated) |  |  | 0.3 | IC50 [3]: 0.27 µM; inhibition in vivo at 10 mg/kg (Rattus norvegicus [5]): 14%; inhibition in vivo at 30 mg/kg (Rattus norvegicus [6]): 27%; inhibition in vivo at 100 mg/kg (Rattus norvegicus [7]): 65%; inhibition (Rattus norvegicus [8]): Dose-dependent effect |
| NS(=O)(=O)c1ccc2c(c1)S(c1ccc(F)cc1)=NS2(=O)=O (configuration not stated) | 2% | 9% |  |  |
| NS(=O)(=O)c1ccc2c(c1)S(c1ccc(Cl)cc1)=NS2(=O)=O (configuration not stated) | inactive | 19% |  |  |
